# System: Fibroblast
# Assay: Multiplex assay against human fibroblast
# Format: toxicity, cell-based
# How it was run: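 Imaging took place on a CQ1 microscope at 37°C and 5% CO2 once compound had been added to live cells stained at seeding with Hoechst33342, BioTracker Green Microtubule Cytoskeleton Dye, MitoTracker Red and Annexin V Alexa Fluor 680. CellPathfinder machine-learning gating classed cells as Hoechst high-intensity objects or normal cells, classed normal cells as having healthy, pyknosed or fragmented nuclei, and classed pyknosed cells as mitotic or apoptotic. Tubulin, mitochondrial-mass and membrane-permeability phenotypes are per cents of the healthy-nucleus cells.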
# [1] = 12 h, 1 µM, compound concentration 1 uM, replicate 1
# [2] = 12 h, 1 µM, compound concentration 1 uM, replicate 2
# [3] = 12 h, 10 µM, compound concentration 10 uM, replicate 1
# [4] = 12 h, 10 µM, compound concentration 10 uM, replicate 2
# [5] = 24 h, 1 µM, compound concentration 1 uM, replicate 1
# [6] = 24 h, 1 µM, compound concentration 1 uM, replicate 2
# [7] = 24 h, 10 µM, compound concentration 10 uM, replicate 1
# [8] = 24 h, 10 µM, compound concentration 10 uM, replicate 2
# [9] = 48 h, 1 µM, compound concentration 1 uM, replicate 1
# [10] = 48 h, 1 µM, compound concentration 1 uM, replicate 2
# [11] = 48 h, 10 µM, compound concentration 10 uM, replicate 1
# [12] = 48 h, 10 µM, compound concentration 10 uM, replicate 2
smiles,measurement,setting,value
CC(/C=C1\SC(=S)N(CCCC(=O)Nc2ccc(C(=O)O)c(O)c2)C1=O)=C\c1ccccc1,Population Apoptotic (%),[1],50%
same,Population Fragmented Nuclei (%),[1],14%
same,Population Healthy Nuclei (%),[1],71%
same,Population Hoechst High Intensity Objects (%),[1],2%
same,Population Membrane Permeable-Phenotype (%),[1],0%
same,Population Mitochondria Different-Phenotype (%),[1],2%
same,Population Mitotic Cells (%),[1],50%
same,Population Normal (%),[1],97%
same,Population Pyknosed Nuclei (%),[1],13%
same,Population Tubulin-Different-Phenotype (%),[1],28%
same,Total Cell Count,[1],206
same,Population Apoptotic (%),[2],33%
same,Population Fragmented Nuclei (%),[2],19%
same,Population Healthy Nuclei (%),[2],60%
same,Population Hoechst High Intensity Objects (%),[2],3%
same,Population Membrane Permeable-Phenotype (%),[2],13%
same,Population Mitochondria Different-Phenotype (%),[2],9%
same,Population Mitotic Cells (%),[2],66%
same,Population Normal (%),[2],96%
same,Population Pyknosed Nuclei (%),[2],19%
same,Population Tubulin-Different-Phenotype (%),[2],54%
same,Total Cell Count,[2],157
same,Population Apoptotic (%),[3],56%
same,Population Fragmented Nuclei (%),[3],15%
same,Population Healthy Nuclei (%),[3],70%
same,Population Hoechst High Intensity Objects (%),[3],2%
same,Population Membrane Permeable-Phenotype (%),[3],0%
same,Population Mitochondria Different-Phenotype (%),[3],5%
same,Population Mitotic Cells (%),[3],43%
same,Population Normal (%),[3],97%
same,Population Pyknosed Nuclei (%),[3],13%
same,Population Tubulin-Different-Phenotype (%),[3],44%
same,Total Cell Count,[3],123
same,Population Apoptotic (%),[4],40%
same,Population Fragmented Nuclei (%),[4],19%
same,Population Healthy Nuclei (%),[4],48%
same,Population Hoechst High Intensity Objects (%),[4],4%
same,Population Membrane Permeable-Phenotype (%),[4],8%
same,Population Mitotic Cells (%),[4],59%
same,Population Normal (%),[4],95%
same,Population Pyknosed Nuclei (%),[4],31%
same,Population Tubulin-Different-Phenotype (%),[4],54%
same,Total Cell Count,[4],122
same,Population Apoptotic (%),[5],54%
same,Population Fragmented Nuclei (%),[5],17%
same,Population Healthy Nuclei (%),[5],72%
same,Population Hoechst High Intensity Objects (%),[5],1%
same,Population Membrane Permeable-Phenotype (%),[5],2%
same,Population Mitochondria Different-Phenotype (%),[5],4%
same,Population Mitotic Cells (%),[5],45%
same,Population Normal (%),[5],98%
same,Population Pyknosed Nuclei (%),[5],10%
same,Population Tubulin-Different-Phenotype (%),[5],25%
same,Total Cell Count,[5],208
same,Population Apoptotic (%),[6],33%
same,Population Healthy Nuclei (%),[6],63%
same,Population Hoechst High Intensity Objects (%),[6],2%
same,Population Membrane Permeable-Phenotype (%),[6],5%
same,Population Mitochondria Different-Phenotype (%),[6],12%
same,Population Mitotic Cells (%),[6],66%
same,Population Normal (%),[6],97%
same,Population Pyknosed Nuclei (%),[6],19%
same,Population Tubulin-Different-Phenotype (%),[6],44%
same,Total Cell Count,[6],144
same,Population Apoptotic (%),[7],66%
same,Population Fragmented Nuclei (%),[7],11%
same,Population Healthy Nuclei (%),[7],81%
same,Population Hoechst High Intensity Objects (%),[7],0%
same,Population Membrane Permeable-Phenotype (%),[7],0%
same,Population Mitochondria Different-Phenotype (%),[7],4%
same,Population Mitotic Cells (%),[7],33%
same,Population Normal (%),[7],99%
same,Population Pyknosed Nuclei (%),[7],7%
same,Population Tubulin-Different-Phenotype (%),[7],25%
same,Total Cell Count,[7],119
same,Population Apoptotic (%),[8],53%
same,Population Fragmented Nuclei (%),[8],20%
same,Population Healthy Nuclei (%),[8],53%
same,Population Hoechst High Intensity Objects (%),[8],4%
same,Population Membrane Permeable-Phenotype (%),[8],11%
same,Population Mitotic Cells (%),[8],46%
same,Population Normal (%),[8],95%
same,Population Pyknosed Nuclei (%),[8],26%
same,Population Tubulin-Different-Phenotype (%),[8],70%
same,Total Cell Count,[8],120
same,Population Apoptotic (%),[9],78%
same,Population Fragmented Nuclei (%),[9],24%
same,Population Healthy Nuclei (%),[9],66%
same,Population Hoechst High Intensity Objects (%),[9],3%
same,Population Membrane Permeable-Phenotype (%),[9],1%
same,Population Mitochondria Different-Phenotype (%),[9],2%
same,Population Mitotic Cells (%),[9],21%
same,Population Normal (%),[9],96%
same,Population Pyknosed Nuclei (%),[9],9%
same,Population Tubulin-Different-Phenotype (%),[9],31%
same,Total Cell Count,[9],216
same,Population Apoptotic (%),[10],45%
same,Population Fragmented Nuclei (%),[10],29%
same,Population Healthy Nuclei (%),[10],56%
same,Population Hoechst High Intensity Objects (%),[10],1%
same,Population Membrane Permeable-Phenotype (%),[10],7%
same,Population Mitochondria Different-Phenotype (%),[10],6%
same,Population Mitotic Cells (%),[10],54%
same,Population Normal (%),[10],98%
same,Population Pyknosed Nuclei (%),[10],14%
same,Population Tubulin-Different-Phenotype (%),[10],44%
same,Total Cell Count,[10],159
same,Population Apoptotic (%),[11],46%
same,Population Fragmented Nuclei (%),[11],18%
same,Population Healthy Nuclei (%),[11],69%
same,Population Hoechst High Intensity Objects (%),[11],0%
same,Population Membrane Permeable-Phenotype (%),[11],0%
same,Population Mitochondria Different-Phenotype (%),[11],1%
same,Population Mitotic Cells (%),[11],53%
same,Population Normal (%),[11],100%
same,Population Pyknosed Nuclei (%),[11],12%
same,Population Tubulin-Different-Phenotype (%),[11],33%
same,Total Cell Count,[11],124
same,Population Apoptotic (%),[12],59%
same,Population Fragmented Nuclei (%),[12],34%
same,Population Healthy Nuclei (%),[12],46%
same,Population Hoechst High Intensity Objects (%),[12],3%
same,Population Membrane Permeable-Phenotype (%),[12],5%
same,Population Mitochondria Different-Phenotype (%),[12],5%
same,Population Mitotic Cells (%),[12],40%
same,Population Normal (%),[12],96%
same,Population Pyknosed Nuclei (%),[12],19%
same,Population Tubulin-Different-Phenotype (%),[12],58%
same,Total Cell Count,[12],118

# From ChEMBL document CHEMBL5058577, “EUbOPEN Chemogenomics Library 2 (Multiplex)” (2022)
